Test [1] deals with Rattus norvegicus. The test is described as follows: Cardioprotective activity against acute myocardial infarction Wistar rat model assessed as reduction in percentage of ischemic area to total area of left ventricle at 10 mg/kg, ip by ECG analysis. It counts as functional. Also on record: scale not given: the % may be the effect or the level left. The essentials:
(§1)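 Adult male Wistar rats (350–450 g) dosed i.p. 2 h before surgery (vehicle DMSO 1 ml kg⁻¹), then anaesthetized with thiopental (70 mg kg⁻¹ i.p.). LAD occluded 30 min (ST elevation on ECG, cyanosis) then reperfused 120 min. Hearts washed on Langendorff, LV sliced and stained with TTC 1% at 37 °C for 20 min; infarct area/LV area by planimetry. n = 5 per group.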

Test [2] addresses T1, NAD-dependent protein deacetylase sirtuin-1 (Homo sapiens) (UniProt Q96EB6).
T1 sequence (whole entry): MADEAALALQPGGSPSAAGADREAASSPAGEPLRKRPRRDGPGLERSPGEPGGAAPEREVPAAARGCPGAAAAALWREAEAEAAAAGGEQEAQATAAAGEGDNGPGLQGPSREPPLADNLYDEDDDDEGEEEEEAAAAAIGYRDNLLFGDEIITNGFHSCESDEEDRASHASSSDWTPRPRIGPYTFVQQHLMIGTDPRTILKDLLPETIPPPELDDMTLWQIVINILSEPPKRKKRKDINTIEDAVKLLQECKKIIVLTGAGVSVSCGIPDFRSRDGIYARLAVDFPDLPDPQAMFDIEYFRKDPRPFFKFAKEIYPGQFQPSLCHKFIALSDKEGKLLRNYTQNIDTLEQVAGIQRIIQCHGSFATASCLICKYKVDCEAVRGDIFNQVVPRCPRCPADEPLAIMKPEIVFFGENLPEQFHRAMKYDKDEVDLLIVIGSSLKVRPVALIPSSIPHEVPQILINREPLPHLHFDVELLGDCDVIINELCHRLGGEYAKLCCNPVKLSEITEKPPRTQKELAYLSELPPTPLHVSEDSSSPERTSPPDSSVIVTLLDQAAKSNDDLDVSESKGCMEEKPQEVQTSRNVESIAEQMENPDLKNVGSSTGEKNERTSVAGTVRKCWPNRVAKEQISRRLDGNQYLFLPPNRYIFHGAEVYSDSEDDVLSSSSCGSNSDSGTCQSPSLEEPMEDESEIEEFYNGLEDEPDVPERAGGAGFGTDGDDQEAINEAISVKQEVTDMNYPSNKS
Kind of test: Activation of human recombinant SIRT1 at 3 to 100 uM by fluorescence based spectrofluorometer analysis. Particulars: filed as activator, dose 3-100 µM.

Test [3] has as its target T1, NAD-dependent protein deacetylase sirtuin-1 (Homo sapiens). Kind of test: Activation of human recombinant SIRT1 by fluorescence based spectrofluorometer analysis. The following applies: filed as activator, dose 3-100 µM.
Test [4] deals with Rattus norvegicus. Kind of test: Cardioprotective activity against acute myocardial infarction Wistar rat model assessed as reduction in percentage of ischemic area to total area of left ventricle at 0.1 mg/kg, ip by ECG analysis. Also on record: scale not given: the % may be the effect or the level left. In kind it is functional. The essentials: as §1
Test [5] deals with T1, NAD-dependent protein deacetylase sirtuin-1 (Homo sapiens). The test is described as follows: Activation of human recombinant SIRT1 at 3 uM by fluorescence based spectrofluorometer analysis.

Active and inactive are the calls of the source. The rule behind the calls is not given here.

`Oc1ccc(/C=C/c2cc(O)cc(O)c2)cc1` [RESVERATROL]: in the test on Rattus norvegicus [1], the Activity is given as 30%.
Take `Oc1cccc(Nc2cc(-c3cccc(O)c3)ccn2)c1`: the outcome in test [2] was Active.
Regarding `Oc1ccc(Nc2cccc(-c3ccc(O)cc3)n2)cc1`, in test [2], the outcome was Active. The Activity entry in test [3] is “Dose-Dependent Effect”; in the test on Rattus norvegicus [4], 28%.
Regarding `Oc1ccc(Nc2cccc(-c3cccc(O)c3)n2)cc1`, the result in test [2] was Active. For the same compound, the Activity entry in test [3] is “Dose-Dependent Effect”.
Consider `Oc1ccc(-c2cccc(Nc3cccc(O)c3)n2)cc1`, for which, in test [2], the outcome was Active. For the same compound, the Activity entry is “Dose-Dependent Effect” in test [3] and 6% with Rattus norvegicus [1].
In the case of `Oc1cccc(Nc2ccnc(-c3cccc(O)c3)c2)c1`, in test [3], the Activity entry is “Dose-Dependent Effect”. Further, the result in test [5] was inactive.
`Oc1cccc(Nc2cccc(-c3cccc(O)c3)n2)c1`: the outcome in test [2] was Active. Besides, in test [3], the Activity entry is “Dose-Dependent Effect”.

Values taken from ChEMBL document CHEMBL5357046, “Sirtuin 1-activating derivatives belonging to the anilinopyridine class displaying in vivo cardioprotective activities” (2024).
